The list is not random: actives were taken first. Their share in the collection is about 4.5%.
OX1R antag-1 – blocks the human orexin 1 receptor; O43613; CHO/OX1R cells, Fluo-8 calcium fluorescence, orexin A; inhibition, % at 5 µM; 330,000 tested, 0.43% active; AID 434989;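 active = inhibition above its plate's threshold, mean inhibition of all tested compounds on the plate plus 3 SD, cut at about 37% in these data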;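 note: 0% = orexin A challenge wells and 100% = SB-334867-A antagonist wells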
OX1R antag-2 – antagonists of human orexin 1 receptor (OX1R); O43613; OX1R-expressing cells, FRET antagonist read-out; inhibition, % at 6.6 µM; 330,000 tested, 1.8% active; in the data active = inhibition mostly above about 38%, no sharp cut-off; inactive = mostly below about 40%;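 note: 0% = agonist challenge alone and 100% = reference antagonist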
CHO parental Ca – counter-screen for OX1R antagonists: effect in parental CHO cells; 330,000 tested, 0.63% active; inhibition, % at 5.6 µM; parental CHO-K1, ATP-induced calcium, Fluo-8 fluorescence;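 active = inhibition above that plate's mean sample inhibition plus 3 SD, cut at about 26% in these data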;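 note: 0% = ATP-challenged DMSO wells and 100% = DMSO wells without ATP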
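Test system: parental CHO cells; detection: calcium-sensitive Fluo-8 fluorescence; evaluation: percent inhibition of calcium signal; also added: ATP as calcium-mobilizing challenge; repeats: one well per compound; control set: ATP-challenged DMSO wells low, unchallenged DMSO wells high; compound: single nominal dose of 5.6 µM per compound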
TAAR1 antagonist – human TAAR1 antagonism | Q96RJ0 | AID 624466 | inhibition, % at 3 µM | CHO RD-HGA16 TAAR1, Fluo-8 calcium fluorescence, antagonist | 360,000 tested, 1.5% active;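 active = inhibition above a per-plate cutoff, the mean inhibition of test compounds on that plate plus 3 SD, cut at about 49% in these data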;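 note: 0% = DMSO plus EC80 beta-PEA response and 100% = DMSO alone without agonist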
Target sequence (Q96RJ0 whole entry, looked up): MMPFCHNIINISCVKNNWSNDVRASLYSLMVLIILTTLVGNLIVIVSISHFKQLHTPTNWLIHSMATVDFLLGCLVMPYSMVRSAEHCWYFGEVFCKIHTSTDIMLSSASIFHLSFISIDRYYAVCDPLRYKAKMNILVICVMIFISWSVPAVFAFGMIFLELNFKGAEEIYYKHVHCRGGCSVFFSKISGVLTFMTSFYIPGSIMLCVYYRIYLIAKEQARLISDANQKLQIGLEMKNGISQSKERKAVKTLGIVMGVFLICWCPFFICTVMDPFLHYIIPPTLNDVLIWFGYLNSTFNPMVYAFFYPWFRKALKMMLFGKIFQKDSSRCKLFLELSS
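Assay system: CHO-derived RD-HGA16 cells stably expressing human TAAR1 plus Gα16. Timing: 140 s kinetic read after compound, 140 s after agonist. Technique: kinetic Fluo-8 calcium fluorescence measurement. Measure: % inhibition of agonist calcium response.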
TAAR1 agonist – agonists of human TAAR1; Q96RJ0; CHO RD-HGA16 TAAR1, Fluo-8 calcium fluorescence; vehicle wells 0%, saturating PEA agonist 100%; AID 624467; 360,000 tested, 0.99% active; activation, % at 3 µM;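 active = activation above the mean activation of all test compounds in the run plus 3 SD, cut at about 38% in these data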
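Test system: RD-HGA16 (CHO) cells co-expressing Gα16 and hTAAR1 / Benchmarks: DMSO vehicle as 0%, PEA at EC100 as 100% / Repeats: no replicates (n 1) / Measure: % activation from peak over basal fluorescence ratio, DMSO-to-PEA scaled / Timing: 17-24 h plating, Fluo-8 75 min 37 °C, 30 min RT / Technique: kinetic Fluo-8 calcium fluorescence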
GPR7 antagonist – antagonists of human GPR7 (neuropeptides B/W receptor 1); P48145; GPR7-expressing cells, fluorescence antagonist assay; inhibition, % at 4.4 µM; 290,000 tested, 1.1% active; AID 1861; in the data active = inhibition above about 16%, passing the limit was not always enough;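 note: cells stimulated with the agonist NPW; 0% = agonist with vehicle and 100% = vehicle without agonist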
Target sequence (P48145 whole entry, looked up): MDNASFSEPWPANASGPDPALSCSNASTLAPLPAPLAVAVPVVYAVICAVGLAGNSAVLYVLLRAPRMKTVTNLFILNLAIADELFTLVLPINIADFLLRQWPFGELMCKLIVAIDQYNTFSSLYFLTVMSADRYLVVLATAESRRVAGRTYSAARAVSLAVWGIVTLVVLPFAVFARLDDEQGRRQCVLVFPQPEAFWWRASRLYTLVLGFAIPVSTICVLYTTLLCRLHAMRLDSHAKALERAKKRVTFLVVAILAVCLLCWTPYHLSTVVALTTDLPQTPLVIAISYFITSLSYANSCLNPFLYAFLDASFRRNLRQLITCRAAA
GPR7 antag conf – confirmation of human GPR7 antagonists | 2,400 tested, 52% active | GPR7-expressing cells, calcium fluorescence antagonist mode | inhibition, % at 4.4 µM | AID 1952 | shares compounds with GPR7 antagonist; in the data active = inhibition above about 24%;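 note: stimulated with the GPR7 agonist NPW; 0% = agonist plus vehicle and 100% = vehicle alone without agonist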
MCHR1 antagonist – antagonizes human MCHR1, a GPR7 antagonist counter-screen; MCHR1-expressing cells, fluorescence antagonist assay; 2,400 tested, 62% active; inhibition, % at 4.4 µM; shares compounds with GPR7 antagonist; in the data active = inhibition above about 22%;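 note: 0% = vehicle with agonist and 100% = vehicle without agonist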
Starred values were filed as active, the others as inactive.

How did CCOC(=O)C(Cc1ccc(NC(=O)/C(=C\c2ccccc2)NC(=O)c2ccccc2)cc1)N1C(=O)c2ccccc2C1=O (configuration not stated) do in these assays?
OX1R antag-1: -6; OX1R antag-2: 6; CHO parental Ca: -3; TAAR1 antagonist: 19; TAAR1 agonist: 5; GPR7 antagonist: -10

What do the screens show for `Cc1nnc(SC(C)C(=O)Nc2ccc3ccccc3c2)n1C` (configuration not stated)?
OX1R antag-1: -13; OX1R antag-2: 2; CHO parental Ca: -13; TAAR1 antagonist: -27; TAAR1 agonist: 1

What do the screens show for `O=C(c1cnccn1)N(Cc1cccs1)C1(C(=O)NC2CCCCC2)CCCCC1`?
OX1R antag-1: -23; OX1R antag-2: 38; CHO parental Ca: -20; TAAR1 antagonist: -24; TAAR1 agonist: 0; GPR7 antagonist: 41*; GPR7 antag conf: 30*; MCHR1 antagonist: 30*

What do the screens show for `COc1cc(C(=O)N/N=C/c2sccc2C)cc(OC)c1OC`?
TAAR1 antagonist: -6; TAAR1 agonist: 4; GPR7 antagonist: 28*; GPR7 antag conf: 29*; MCHR1 antagonist: 31*

Results for COCCN=C1N[C@@H](c2cccc(C(F)(F)F)c2)C(C(=O)OC)=C(C)N1Cc1ccccc1 ?
OX1R antag-1: -28; OX1R antag-2: 26; CHO parental Ca: -17; TAAR1 antagonist: 12; TAAR1 agonist: 8; MCHR1 antagonist: 17

Results for CCOC(=O)c1cc2ccccc2n1CCN(CC)CC ?
OX1R antag-1: -42; OX1R antag-2: 8; CHO parental Ca: -17; TAAR1 antagonist: -13; TAAR1 agonist: 23; GPR7 antagonist: 31*; GPR7 antag conf: 6; MCHR1 antagonist: 6

What do the screens show for `COCc1cc(C)nc(N2CCCCC2)c1C#N`?
OX1R antag-1: -26; OX1R antag-2: -1; CHO parental Ca: -7; TAAR1 antagonist: -16; TAAR1 agonist: 15; GPR7 antagonist: 7

How did CC12CCC3c4ccc(OCCCO)c([N+](=O)[O-])c4CCC3C1CCC2=O (configuration not stated) do in these assays?
TAAR1 antagonist: 17; TAAR1 agonist: 4

How did Cc1ccc(N/C(N)=N/c2nc3c(c(=O)[nH]2)CCCC3)c(C)c1 do in these assays?
OX1R antag-1: -21; OX1R antag-2: 10; CHO parental Ca: -13; TAAR1 antagonist: 4; TAAR1 agonist: 3; GPR7 antagonist: 10

What do the screens show for `COc1cccc(C(C#N)NCCCNC(C#N)c2cccc(OC)c2OC)c1OC` (configuration not stated)?
TAAR1 antagonist: 5; TAAR1 agonist: 0

What do the screens show for `COC(=O)[C@]12CCCCC=C1N(Cc1ccc(Cl)cc1Cl)C(=O)[C@H](CC(=O)NCCc1ccccc1OC)C2`?
TAAR1 antagonist: 5; TAAR1 agonist: 29

What do the screens show for `Cc1cccc(N2CCN(C(=O)C3CCN(c4ncnc5c4nc4n5CCCCC4)CC3)CC2)c1C`?
OX1R antag-1: 21; OX1R antag-2: 17; CHO parental Ca: -11; TAAR1 antagonist: -5; TAAR1 agonist: 11; GPR7 antagonist: 27*; GPR7 antag conf: 25*; MCHR1 antagonist: 61*

Results for Cc1nnc(SCC(=O)NC2CCS(=O)(=O)C2)n1-c1ccccc1 (configuration not stated) ?
OX1R antag-1: -9; OX1R antag-2: 15; CHO parental Ca: -2; TAAR1 antagonist: -15; TAAR1 agonist: 5; GPR7 antagonist: 25*; GPR7 antag conf: -10; MCHR1 antagonist: 12

Results for CC1(C)C2CCC(C2)C1(C)NC(=O)CNCC1CCCCC1 (configuration not stated) ?
OX1R antag-1: -20; OX1R antag-2: 16; CHO parental Ca: -14; TAAR1 antagonist: -13; TAAR1 agonist: 11; GPR7 antagonist: 33*; GPR7 antag conf: 38*; MCHR1 antagonist: 22*

How did CCNC(=O)NC(=O)C(C)OC(=O)c1oc2ccc(OC)cc2c1C (configuration not stated) do in these assays?
OX1R antag-1: -15; OX1R antag-2: 9; CHO parental Ca: -7; TAAR1 antagonist: -8; TAAR1 agonist: 0; GPR7 antagonist: 38*; GPR7 antag conf: 8; MCHR1 antagonist: 15

How did O=C(Nc1ccc(S(=O)(=O)N2CCCCC2)cc1)c1ccc(CN2CCOCC2)cc1 do in these assays?
OX1R antag-1: 12; OX1R antag-2: -1; CHO parental Ca: 19; GPR7 antagonist: 60*; GPR7 antag conf: 62*; MCHR1 antagonist: 83*

Results for COc1cccc(CNCCc2c[nH]c3ccccc23)c1OCc1ccccc1 ?
OX1R antag-1: 10; OX1R antag-2: 6; CHO parental Ca: 18; TAAR1 antagonist: 54*; TAAR1 agonist: 19; GPR7 antagonist: 56*; GPR7 antag conf: 60*; MCHR1 antagonist: 67*

What do the screens show for `CC(/C=N/NC(=O)c1cccnc1)=C\c1ccccc1`?
OX1R antag-1: 8; OX1R antag-2: 16; CHO parental Ca: -5; TAAR1 antagonist: 11; TAAR1 agonist: 8; GPR7 antagonist: -2

What do the screens show for `CCc1cccc(CC)c1NC(=O)CN1CC(C)SC1=NC1CCCCC1` (configuration not stated)?
OX1R antag-1: -27; OX1R antag-2: 9; CHO parental Ca: -15; TAAR1 antagonist: -3; TAAR1 agonist: 15; GPR7 antagonist: 38*; GPR7 antag conf: 55*; MCHR1 antagonist: 33*

Results for Brc1ccc(N2O[C@H]3C=C[C@@H]2C3)nc1 ?
TAAR1 antagonist: -21; TAAR1 agonist: 2

How did COc1ccc(C2=NN(c3ccccc3)C(=O)/C2=C\c2ccc(O)c(OC)c2)cc1 do in these assays?
OX1R antag-1: 2; OX1R antag-2: 14; CHO parental Ca: 12; TAAR1 antagonist: 7; TAAR1 agonist: 3; GPR7 antagonist: 30*; GPR7 antag conf: 1; MCHR1 antagonist: 26*

Results for O=C(NC1CCCC1)C(c1ccsc1)N(Cc1ccco1)C(=O)Cc1cccs1 (configuration not stated) ?
OX1R antag-1: -35; OX1R antag-2: 24; CHO parental Ca: -41; TAAR1 antagonist: 9; TAAR1 agonist: 1; GPR7 antagonist: 44*; GPR7 antag conf: 43*; MCHR1 antagonist: 31*

Results for CCn1c(O)c(/C=N/N=C/c2ccc(OC)cc2)c2cc(C3=NNC(=O)CC3)ccc21 ?
OX1R antag-1: -21; OX1R antag-2: 5; CHO parental Ca: 17; TAAR1 antagonist: -6; TAAR1 agonist: 1; GPR7 antagonist: -13

Results for CCc1ccc(CSc2nccn2-c2ccccc2)cc1 ?
OX1R antag-1: -8; OX1R antag-2: 28; CHO parental Ca: -17; TAAR1 antagonist: 27; TAAR1 agonist: 25; GPR7 antagonist: 27*; GPR7 antag conf: -9; MCHR1 antagonist: 40*

Assay outcomes: PubChem BioAssay, The Scripps Research Institute Molecular Screening Center
